For orientation: EC50 means the concentration needed to bring the measured effect to its halfway point. As usually defined, the IC50 is the concentration that inhibits the measured activity by half. A lower IC50 goes with inhibition by little substance.

From ChEMBL document CHEMBL5380839, “Design and Pharmacological Characterization of α4β1 Integrin Cyclopeptide Agonists: Computational Investigation of Ligand Determinants for Agonism versus Antagonism” (J Med Chem, 2023) come the findings set out here.

A short description of data set [1]: Stability in mouse serum assessed as parent compound remaining incubated upto 3 hrs by RP HPLC analysis. The data set is classed as ADME, cell-free. Conditions: read-out: Stability. In outline:
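Peptide stock (10 mM in Tris buffer pH 7.4) diluted 1:20 into mouse serum and held at 37 °C. […] Remaining peptide in the supernatant measured by RP HPLC. Triplicate, repeated three times.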

Data set [2] deals with T1, Integrin alpha-4/beta-1 (Homo sapiens, UniProt P05556+P13612). In words: Agonist activity at alpha4beta1 integrin receptor in human Jurkat E6.1 cells assessed as inhibition of fibronectin-induced cell adhesion pre-incubated for 30 mins followed by 30 mins incubation in fibronectin coated wells by fluorescence plate reader assay. It counts as cell-based.
Data set [3] deals with T2, Integrin alpha4/beta7 complex (Homo sapiens, UniProt P26010+P48169). Description: Agonist activity at alpha4beta7 integrin receptor in human RPMI-8866 cells assessed as inhibition of mucosal vascular add-ressin cell adhesion molecule 1-induced cell adhesion pre-incubated for 30 mins followed by 30 mins incubation in mucosal vascular add-ressin cell adhesion molecule 1 coated wells by fluorescence plate reader assay. It counts as cell-based.

In data set [4] the target is T3, Integrin alpha-M/beta-2 (Homo sapiens, UniProt P05107+P11215). In words: Agonist activity at alphaMbeta2 integrin receptor in human HL-60 cells assessed as inhibition of fibrinogen-induced cell adhesion pre-incubated for 30 mins followed by 30 mins incubation in fibrinogen coated wells by fluorescence plate reader assay. It counts as cell-based.
Data set [5] concerns the target T1, Integrin alpha-4/beta-1. Description: Binding affinity to alpha4beta1 integrin receptor (unknown origin) preincubated for 30 mins followed by 30 mins incubation in fibronectin coated wells by fluorescence based assay. It counts as protein-complex assay.
For data set [6], the target named is T1, Integrin alpha-4/beta-1. In words: Binding affinity to alpha4beta1 integrin receptor (unknown origin) preincubated for 30 mins followed by 30 mins incubation in vascular cell adhesion molecule 1-induced cell adhesion coated wells by fluorescence based assay. The data set is classed as protein-complex assay.
Data set [7] concerns the target T2, Integrin alpha4/beta7 complex. In words: Binding affinity to alpha4beta7 integrin receptor (unknown origin) preincubated for 30 mins followed by 30 mins incubation in mucosal vascular add-ressin cell adhesion molecule 1 coated wells by fluorescence based assay. The data set is classed as protein-complex assay.
In data set [8] the target is T3, Integrin alpha-M/beta-2. In words: Binding affinity to alphaMbeta2 integrin receptor (unknown origin) preincubated for 30 mins followed by 30 mins incubation in fibrinogen coated wells by fluorescence based assay. The data set is classed as protein-complex assay.
The target in the next data set is Integrin alpha-5/beta-1 (Homo sapiens, UniProt P05556+P08648). Description: Binding affinity to alpha5beta1 integrin receptor (unknown origin) preincubated for 30 mins followed by 30 mins incubation in fibronectin coated wells by fluorescence based assay. It counts as protein-complex assay.

Starred links: 1 amine or outer side, 2 acyl side, 3 side chain; linkers in the order of their positions; H or OH if unused. Positions of bridges follow the written chain, without caps; N, C: chain ends. Non-standard residues stand in square brackets, D forms with d. Residues, ends and D or L forms follow the SMILES beside them. Groups on a side chain read outwards from the residue. *: point of attachment. dPhe(4-NH2) = Nc1ccc(C[C@@H](N)C(=O)O)cc1; Phe(4-NH2) = Nc1ccc(C[C@H](N)C(=O)O)cc1; X1 = O=C(Cc1ccc(N[*:1])cc1)[*:2]; NH(2-Me-phenyl) = Cc1ccccc1N*; Phg = N[C@H](C(=O)O)c1ccccc1; d(β3hA) = C[C@@H](N)CC(=O)O; CO = O=C([*:1])[*:2]; NHPr = CCCN* Bounds are passed on as bounds.

T1 sequence (P05556 whole entry): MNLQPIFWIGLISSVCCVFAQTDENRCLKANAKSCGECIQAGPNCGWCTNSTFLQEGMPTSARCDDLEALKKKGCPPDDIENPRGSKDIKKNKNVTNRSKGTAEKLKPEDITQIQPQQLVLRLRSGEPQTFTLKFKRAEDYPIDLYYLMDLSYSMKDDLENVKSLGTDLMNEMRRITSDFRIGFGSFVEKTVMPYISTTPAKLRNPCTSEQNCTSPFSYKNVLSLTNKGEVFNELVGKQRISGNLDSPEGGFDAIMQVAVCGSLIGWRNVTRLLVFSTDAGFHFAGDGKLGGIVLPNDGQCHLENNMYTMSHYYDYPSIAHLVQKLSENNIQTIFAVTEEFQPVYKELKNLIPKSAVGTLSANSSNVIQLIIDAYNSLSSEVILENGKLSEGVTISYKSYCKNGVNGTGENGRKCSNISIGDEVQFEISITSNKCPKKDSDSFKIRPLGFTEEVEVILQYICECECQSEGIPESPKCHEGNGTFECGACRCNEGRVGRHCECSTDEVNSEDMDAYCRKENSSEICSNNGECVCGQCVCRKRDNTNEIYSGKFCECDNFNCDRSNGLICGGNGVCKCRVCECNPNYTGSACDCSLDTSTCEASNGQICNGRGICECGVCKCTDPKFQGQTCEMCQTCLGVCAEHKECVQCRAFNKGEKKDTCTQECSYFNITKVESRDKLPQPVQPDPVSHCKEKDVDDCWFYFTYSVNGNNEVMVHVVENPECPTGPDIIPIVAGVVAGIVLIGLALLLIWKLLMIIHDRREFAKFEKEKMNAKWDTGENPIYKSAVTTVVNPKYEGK
T1 sequence (P13612 whole entry): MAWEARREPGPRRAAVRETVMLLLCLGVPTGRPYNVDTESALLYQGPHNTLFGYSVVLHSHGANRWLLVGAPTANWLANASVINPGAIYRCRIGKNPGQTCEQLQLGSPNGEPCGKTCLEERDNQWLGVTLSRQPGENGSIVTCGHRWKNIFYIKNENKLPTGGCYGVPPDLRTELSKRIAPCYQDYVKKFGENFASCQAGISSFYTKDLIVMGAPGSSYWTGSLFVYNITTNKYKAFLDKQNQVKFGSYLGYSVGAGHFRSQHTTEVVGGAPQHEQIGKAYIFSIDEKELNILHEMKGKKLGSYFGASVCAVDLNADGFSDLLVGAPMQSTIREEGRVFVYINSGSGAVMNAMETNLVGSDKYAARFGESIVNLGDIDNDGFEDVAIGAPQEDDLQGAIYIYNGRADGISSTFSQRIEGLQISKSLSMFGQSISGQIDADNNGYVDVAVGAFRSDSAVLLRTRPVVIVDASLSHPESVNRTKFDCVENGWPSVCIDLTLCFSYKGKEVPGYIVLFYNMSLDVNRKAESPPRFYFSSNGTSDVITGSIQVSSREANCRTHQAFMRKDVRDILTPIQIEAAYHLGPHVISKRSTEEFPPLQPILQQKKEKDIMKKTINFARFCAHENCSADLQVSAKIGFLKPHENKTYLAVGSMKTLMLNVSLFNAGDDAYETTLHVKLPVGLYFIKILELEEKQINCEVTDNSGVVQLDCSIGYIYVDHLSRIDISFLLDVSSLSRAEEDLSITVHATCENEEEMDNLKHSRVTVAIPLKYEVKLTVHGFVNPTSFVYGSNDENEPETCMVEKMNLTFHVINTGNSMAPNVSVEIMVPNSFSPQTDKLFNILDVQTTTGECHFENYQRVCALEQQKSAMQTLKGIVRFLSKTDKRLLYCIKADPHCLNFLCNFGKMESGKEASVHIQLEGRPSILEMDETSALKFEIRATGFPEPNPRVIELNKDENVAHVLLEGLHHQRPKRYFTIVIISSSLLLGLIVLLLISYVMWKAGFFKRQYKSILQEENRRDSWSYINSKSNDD
T2 sequence (P48169 whole entry): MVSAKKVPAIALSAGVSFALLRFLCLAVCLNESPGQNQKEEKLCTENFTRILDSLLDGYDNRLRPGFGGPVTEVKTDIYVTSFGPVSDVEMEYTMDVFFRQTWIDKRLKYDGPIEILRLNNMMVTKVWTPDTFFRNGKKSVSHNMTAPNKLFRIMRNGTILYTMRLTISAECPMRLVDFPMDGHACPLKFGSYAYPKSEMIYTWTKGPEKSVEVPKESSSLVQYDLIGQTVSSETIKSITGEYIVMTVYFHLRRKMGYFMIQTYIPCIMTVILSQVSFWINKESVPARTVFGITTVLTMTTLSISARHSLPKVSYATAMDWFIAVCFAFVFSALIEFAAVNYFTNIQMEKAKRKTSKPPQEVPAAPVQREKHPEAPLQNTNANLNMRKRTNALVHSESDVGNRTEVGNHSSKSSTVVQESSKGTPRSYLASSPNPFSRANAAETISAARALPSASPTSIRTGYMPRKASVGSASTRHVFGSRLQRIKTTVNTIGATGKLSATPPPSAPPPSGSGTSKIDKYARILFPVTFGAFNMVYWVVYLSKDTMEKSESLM
T2 sequence (P26010 whole entry): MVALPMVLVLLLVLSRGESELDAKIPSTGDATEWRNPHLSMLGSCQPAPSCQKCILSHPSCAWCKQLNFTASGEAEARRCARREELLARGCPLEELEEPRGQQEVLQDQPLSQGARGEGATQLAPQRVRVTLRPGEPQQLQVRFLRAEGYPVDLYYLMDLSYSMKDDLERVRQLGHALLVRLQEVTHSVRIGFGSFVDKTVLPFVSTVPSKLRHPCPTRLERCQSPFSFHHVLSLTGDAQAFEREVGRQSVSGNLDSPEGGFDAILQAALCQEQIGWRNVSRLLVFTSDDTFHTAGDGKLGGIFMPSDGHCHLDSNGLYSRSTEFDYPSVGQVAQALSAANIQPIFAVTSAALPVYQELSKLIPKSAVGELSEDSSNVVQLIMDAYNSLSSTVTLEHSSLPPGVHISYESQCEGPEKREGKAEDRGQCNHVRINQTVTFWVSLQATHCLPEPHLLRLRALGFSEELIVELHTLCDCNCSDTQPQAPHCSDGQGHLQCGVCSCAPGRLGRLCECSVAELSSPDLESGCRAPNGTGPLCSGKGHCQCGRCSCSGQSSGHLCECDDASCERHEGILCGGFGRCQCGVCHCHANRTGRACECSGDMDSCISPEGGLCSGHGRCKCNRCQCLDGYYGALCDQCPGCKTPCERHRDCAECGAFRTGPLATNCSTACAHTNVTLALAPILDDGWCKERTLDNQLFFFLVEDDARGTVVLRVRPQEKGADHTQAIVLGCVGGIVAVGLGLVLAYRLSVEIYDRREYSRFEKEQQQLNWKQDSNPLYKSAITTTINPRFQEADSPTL
T3 sequence (P05107 23-769 limits assumed, other chains not shown): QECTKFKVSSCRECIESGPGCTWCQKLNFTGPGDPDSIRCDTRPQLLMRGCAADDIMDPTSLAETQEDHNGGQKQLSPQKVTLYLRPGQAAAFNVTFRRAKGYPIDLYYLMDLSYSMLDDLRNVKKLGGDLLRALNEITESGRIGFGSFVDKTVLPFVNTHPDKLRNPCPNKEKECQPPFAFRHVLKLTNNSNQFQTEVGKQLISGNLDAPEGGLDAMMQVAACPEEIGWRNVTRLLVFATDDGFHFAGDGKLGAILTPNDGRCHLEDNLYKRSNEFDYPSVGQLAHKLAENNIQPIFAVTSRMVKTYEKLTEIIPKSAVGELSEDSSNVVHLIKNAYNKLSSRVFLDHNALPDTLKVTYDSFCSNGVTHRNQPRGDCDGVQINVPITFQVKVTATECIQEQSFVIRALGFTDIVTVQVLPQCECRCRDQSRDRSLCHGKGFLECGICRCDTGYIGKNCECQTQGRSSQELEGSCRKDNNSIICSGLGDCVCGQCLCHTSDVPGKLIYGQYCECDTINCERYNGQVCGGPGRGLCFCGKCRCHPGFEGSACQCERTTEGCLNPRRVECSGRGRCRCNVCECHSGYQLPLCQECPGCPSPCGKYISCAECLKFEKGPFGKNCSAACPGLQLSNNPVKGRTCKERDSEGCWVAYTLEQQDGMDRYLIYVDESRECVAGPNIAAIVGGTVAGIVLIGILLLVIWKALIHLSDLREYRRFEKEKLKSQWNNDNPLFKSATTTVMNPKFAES

For `Cc1ccccc1NC(=O)Nc1ccc(C[C@H]2NC(=O)C[C@@H](C(=O)O)NC(=O)[C@H](C(C)C)NC(=O)[C@H](CC(=O)O)NC(=O)[C@H](CC(C)C)NC2=O)cc1` ([dPhe(4-NH2)]([CO-NH(2-Me-phenyl)])LDVD-OH; lactam N-5), the remaining at 3 h in data set [1] was > 85%. Regarding `Cc1ccccc1NC(=O)Nc1ccc(C[C@H]2NC(=O)C[C@@H](C)NC(=O)[C@H](C(C)C)NC(=O)[C@H](CC(=O)O)NC(=O)[C@H](CC(C)C)NC2=O)cc1` (cyclo(DV[d(β3hA)][dPhe(4-NH2)]([CO-NH(2-Me-phenyl)])L)), the half-maximal effective concentration (EC50) on Integrin alpha-4/beta-1 [2] was > 5 µM.

Turning to `Cc1ccccc1NC(=O)N1C(=O)CC1CC(=O)NCC(=O)O` (centres undefined), the half-maximal effective concentration (EC50) (in data set [3]; on Integrin alpha-M/beta-2 [4]) was > 5 µM in each case. For the compound `Cc1ccccc1NC(=O)Nc1ccc(C[C@@H]2NC(=O)C[C@@H](C(=O)O)NC(=O)[C@H](C(C)C)NC(=O)[C@H](C)NC(=O)[C@H](Cc3ccccc3)NC2=O)cc1` ([Phe(4-NH2)]([CO-NH(2-Me-phenyl)])FAVD-OH; lactam N-5), the half-maximal effective concentration (EC50) on Integrin alpha-4/beta-1 [2] came out at 1.06 µM. Moreover, the 50% inhibitory concentration (IC50) on Integrin alpha-4/beta-1 [5] is 0.976 µM; at Integrin alpha-4/beta-1 [6], 0.899 µM; in data set [7], > 5 µM; on Integrin alpha-M/beta-2 [8] it was > 5 µM; on Integrin alpha-5/beta-1, > 5 µM. `Cc1ccccc1NC(=O)Nc1ccc(C[C@@H]2NC(=O)C[C@@H](C)NC(=O)[C@H](C(C)C)NC(=O)[C@H](CC(=O)O)NC(=O)[C@H](CC(C)C)NC2=O)cc1` (cyclo([Phe(4-NH2)]([CO-NH(2-Me-phenyl)])LDV[d(β3hA)])): the EC50 at Integrin alpha-4/beta-1 [2] is > 5 µM. As to `Cc1ccccc1NC(=O)Nc1ccc(C[C@@H]2NC(=O)C[C@@H](C(=O)O)NC(=O)[C@H](C(C)C)NC(=O)[C@H](CC(=O)O)NC(=O)[C@H](Cc3ccccc3)NC2=O)cc1` ([Phe(4-NH2)]([CO-NH(2-Me-phenyl)])FDVD-OH; lactam N-5), the EC50 on Integrin alpha-4/beta-1 [2] is > 5 µM. The same measure, in the same setting: next, `CCCNC(=O)[C@@H]1CC(=O)N[C@@H](Cc2ccc(NC(=O)Nc3ccccc3C)cc2)C(=O)N[C@@H](CC(C)C)C(=O)N[C@@H](CC(=O)O)C(=O)N[C@@H](C(C)C)C(=O)N1` ([Phe(4-NH2)]([CO-NH(2-Me-phenyl)])LDVD-NHPr; lactam N-5): > 5 µM; `Cc1ccccc1NC(=O)Nc1ccc(C[C@H]2NC(=O)C[C@@H](C(=O)O)NC(=O)[C@H](c3ccccc3)NC(=O)[C@H](CC(=O)O)NC(=O)[C@H](CC(C)C)NC2=O)cc1` ([dPhe(4-NH2)]([CO-NH(2-Me-phenyl)])LD[Phg]D-OH; lactam N-5): > 5 µM. For the compound `Cc1ccccc1NC(=O)Nc1ccc(C[C@@H]2NC(=O)C[C@@H](C(=O)O)NC(=O)[C@H](C(C)C)NC(=O)[C@H](CC(=O)O)NC(=O)[C@H](CC(C)C)NC2=O)cc1` ([Phe(4-NH2)]([CO-NH(2-Me-phenyl)])LDVD-OH; lactam N-5), in [1], the remaining at 3 h is > 85%. Regarding `Cc1ccccc1NC(=O)Nc1ccc(CC(=O)N[C@@H](CC(C)C)C(=O)N[C@@H](CC(=O)O)C(=O)N[C@H](C(=O)N2CCC[C@H]2C(=O)O)C(C)C)cc1` ({NH(2-Me-phenyl)-CO}-[X1]LDVP-OH), the IC50 (in [7]; on Integrin alpha-M/beta-2 [8]) was > 1 µM each time. For `Cc1ccccc1NC(=O)N1C(=O)CC1CC(=O)O` (centres undefined), the EC50 (in data set [3]; on Integrin alpha-M/beta-2 [4]) was > 5 µM each time.
